Activity calls are given as the source filed them. The calls are words filed in the database; no cut-off is given here.
How the values were obtained:
[1] = species: Cavia porcellus; experiment: Inverse agonist effect on calcium-induced increase in resting tension of calcium-depleted guinea pig thoracic aorta at 10 nM; assay type: functional
Outline: (§1)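 Guinea pig thoracic aorta was calcium-depleted and preincubated with antagonist, then challenged with Ca2+. The Ca2+-induced increase in resting tone was compared with the increase after the same Ca2+ challenge in the absence of antagonist.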

[2] = target: T1, 5-hydroxytryptamine receptor 1A (Rattus norvegicus, UniProt P19327); experiment: Displacement of [3H]8-OH-DPAT from 5-HT1A receptor in rat hippocampus; assay type: tissue-based
T1 sequence (P19327 whole entry): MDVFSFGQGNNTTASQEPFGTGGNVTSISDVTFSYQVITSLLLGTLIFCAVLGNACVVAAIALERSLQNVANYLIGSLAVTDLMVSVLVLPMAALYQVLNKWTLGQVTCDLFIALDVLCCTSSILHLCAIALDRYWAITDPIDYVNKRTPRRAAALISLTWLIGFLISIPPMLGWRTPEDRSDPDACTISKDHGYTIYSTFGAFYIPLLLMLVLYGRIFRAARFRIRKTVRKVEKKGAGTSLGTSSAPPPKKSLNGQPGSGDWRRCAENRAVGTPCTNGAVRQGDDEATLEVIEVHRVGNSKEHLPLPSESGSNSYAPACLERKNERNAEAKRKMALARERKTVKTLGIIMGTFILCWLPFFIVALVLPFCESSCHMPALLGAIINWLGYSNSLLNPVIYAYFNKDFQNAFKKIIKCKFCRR
Outline: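 Radioligand binding with [3H]-8-OH-DPAT in membrane preparations from rat hippocampus. Affinity is expressed as pKi.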

[3] = target: T2, Alpha-1A adrenergic receptor (Rattus norvegicus, UniProt P43140); experiment: Activity at adrenergic alpha 1A receptor assessed as antagonism of noradrenaline-induced contraction of Sprague-Dawley rat vas deferens; assay type: functional, tissue-based; settings: read-out: pA2 (converted)
T2 sequence (P43140 whole entry): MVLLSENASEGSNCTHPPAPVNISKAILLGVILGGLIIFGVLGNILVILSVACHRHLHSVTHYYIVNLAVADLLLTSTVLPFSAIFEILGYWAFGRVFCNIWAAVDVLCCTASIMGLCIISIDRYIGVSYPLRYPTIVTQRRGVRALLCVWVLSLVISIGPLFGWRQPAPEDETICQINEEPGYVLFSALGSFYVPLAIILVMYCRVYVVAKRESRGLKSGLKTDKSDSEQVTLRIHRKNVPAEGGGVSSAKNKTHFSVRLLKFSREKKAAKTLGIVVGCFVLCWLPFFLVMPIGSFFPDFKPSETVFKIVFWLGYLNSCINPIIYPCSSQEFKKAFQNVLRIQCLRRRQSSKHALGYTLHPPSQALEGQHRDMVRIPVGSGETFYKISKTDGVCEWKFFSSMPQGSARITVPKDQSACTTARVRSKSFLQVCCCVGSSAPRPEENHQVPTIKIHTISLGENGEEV
Outline: (§2)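 Rat vas deferens, prostatic portion. Contraction was induced with (-)-noradrenaline, and blocking activity was measured as antagonism of that contraction.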

[4] = target: Adrenergic receptors; alpha-1 A & B (Homo sapiens) (UniProt P35348+P35368); experiment: Selectivity for human adrenergic alpha 1B receptor over human adrenergic alpha 1A receptor; assay type: protein assay
[5] = target: T3, Alpha-1B adrenergic receptor (Rattus norvegicus, UniProt P15823); experiment: Activity at adrenergic alpha 1B receptor assessed as antagonsim of phenylephrine-induced contraction of Sprague-Dawley rat spleen; assay type: functional, tissue-based; settings: read-out: pA2 (converted)
T3 sequence (P15823 whole entry): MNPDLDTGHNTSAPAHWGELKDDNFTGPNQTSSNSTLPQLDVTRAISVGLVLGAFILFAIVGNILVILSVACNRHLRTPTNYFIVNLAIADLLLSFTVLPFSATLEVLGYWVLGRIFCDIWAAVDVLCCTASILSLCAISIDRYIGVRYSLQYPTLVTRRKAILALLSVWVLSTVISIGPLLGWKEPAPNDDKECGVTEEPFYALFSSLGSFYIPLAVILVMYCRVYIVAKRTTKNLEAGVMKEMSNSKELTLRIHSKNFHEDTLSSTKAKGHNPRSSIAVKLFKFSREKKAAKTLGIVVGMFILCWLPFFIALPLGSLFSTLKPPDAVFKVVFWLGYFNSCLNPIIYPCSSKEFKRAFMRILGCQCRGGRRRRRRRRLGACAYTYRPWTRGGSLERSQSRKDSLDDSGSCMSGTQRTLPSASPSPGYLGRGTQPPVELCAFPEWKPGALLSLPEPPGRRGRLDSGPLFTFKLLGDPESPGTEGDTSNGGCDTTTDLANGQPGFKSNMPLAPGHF
Outline: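 Rat spleen contracted with (-)-phenylephrine. Blocking activity was measured as antagonism of the contraction.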

[6] = target: Alpha adrenergic receptor 1A and 1D (Rattus norvegicus) (UniProt P23944+P43140); experiment: Selectivity for Sprague-Dawley rat adrenergic alpha 1D receptor over adrenergic alpha 1A receptor; assay type: functional
[7] = target: T4, Alpha-2A adrenergic receptor (Rattus norvegicus, UniProt P22909); experiment: Activity at adrenergic alpha 2A receptor assessed as antagonism on clonidine-inhibited twitch responses of field-stimulated Sprague-Dawley rat vas deferens; settings: read-out: pA2 (converted)
T4 sequence (P22909 whole entry): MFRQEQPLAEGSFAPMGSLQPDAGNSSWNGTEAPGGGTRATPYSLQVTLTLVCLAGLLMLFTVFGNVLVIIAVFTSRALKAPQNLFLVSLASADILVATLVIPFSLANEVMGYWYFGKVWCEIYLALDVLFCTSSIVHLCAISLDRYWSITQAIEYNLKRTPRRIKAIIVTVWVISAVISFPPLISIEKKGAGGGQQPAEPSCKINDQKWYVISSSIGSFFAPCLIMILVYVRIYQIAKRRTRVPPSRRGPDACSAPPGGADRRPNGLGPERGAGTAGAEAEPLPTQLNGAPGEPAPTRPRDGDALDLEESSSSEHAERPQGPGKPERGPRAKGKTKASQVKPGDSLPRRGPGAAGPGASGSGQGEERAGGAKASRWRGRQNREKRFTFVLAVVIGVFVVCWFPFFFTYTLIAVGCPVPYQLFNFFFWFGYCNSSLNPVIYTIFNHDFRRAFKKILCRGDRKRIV

[8] = target: T2, Alpha-1A adrenergic receptor; experiment: Activity at adrenergic alpha 1A receptor assessed as antagonsim of noradrenaline-induced contraction of […]; assay type: functional, tissue-based, Sprague-Dawley; settings: read-out: pA2 (converted); outline: as §2
[9] = species: Cavia porcellus; experiment: Inverse agonist effect on calcium-induced increase in resting tension of calcium-depleted guinea pig thoracic aorta at 100 nM; assay type: functional; outline: as §1

Adrenergic receptors; alpha-1 A & B (Homo sapiens), sequence (P35348 whole entry, looked up): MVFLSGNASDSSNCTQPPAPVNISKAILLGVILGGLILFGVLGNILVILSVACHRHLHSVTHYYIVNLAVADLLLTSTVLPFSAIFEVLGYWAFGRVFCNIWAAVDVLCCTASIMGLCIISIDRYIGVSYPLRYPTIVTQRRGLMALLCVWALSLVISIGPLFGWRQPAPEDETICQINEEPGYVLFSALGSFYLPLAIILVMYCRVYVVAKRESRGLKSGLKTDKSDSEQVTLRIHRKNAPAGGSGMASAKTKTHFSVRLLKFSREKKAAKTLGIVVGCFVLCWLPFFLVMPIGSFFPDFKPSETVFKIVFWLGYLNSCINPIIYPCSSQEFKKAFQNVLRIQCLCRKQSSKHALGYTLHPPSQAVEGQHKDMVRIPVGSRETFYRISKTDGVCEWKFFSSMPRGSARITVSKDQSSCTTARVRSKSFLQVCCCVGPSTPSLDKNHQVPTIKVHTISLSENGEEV
Adrenergic receptors; alpha-1 A & B (Homo sapiens), sequence (P35368 whole entry, looked up): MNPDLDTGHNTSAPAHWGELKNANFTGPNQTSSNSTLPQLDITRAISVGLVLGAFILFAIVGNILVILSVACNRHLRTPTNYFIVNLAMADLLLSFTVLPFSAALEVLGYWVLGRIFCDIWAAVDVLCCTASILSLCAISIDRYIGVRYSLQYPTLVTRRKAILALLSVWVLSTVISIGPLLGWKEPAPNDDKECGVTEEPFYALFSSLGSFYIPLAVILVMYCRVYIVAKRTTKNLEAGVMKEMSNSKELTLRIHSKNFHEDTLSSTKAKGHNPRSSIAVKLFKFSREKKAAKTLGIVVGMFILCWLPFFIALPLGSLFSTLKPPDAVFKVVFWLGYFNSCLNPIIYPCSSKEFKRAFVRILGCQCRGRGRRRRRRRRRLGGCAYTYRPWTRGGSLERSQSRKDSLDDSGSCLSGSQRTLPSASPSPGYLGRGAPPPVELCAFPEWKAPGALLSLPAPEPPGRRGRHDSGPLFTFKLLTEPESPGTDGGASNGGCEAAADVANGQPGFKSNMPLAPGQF
Alpha adrenergic receptor 1A and 1D (Rattus norvegicus), sequence (P23944 whole entry, looked up, one chain of several): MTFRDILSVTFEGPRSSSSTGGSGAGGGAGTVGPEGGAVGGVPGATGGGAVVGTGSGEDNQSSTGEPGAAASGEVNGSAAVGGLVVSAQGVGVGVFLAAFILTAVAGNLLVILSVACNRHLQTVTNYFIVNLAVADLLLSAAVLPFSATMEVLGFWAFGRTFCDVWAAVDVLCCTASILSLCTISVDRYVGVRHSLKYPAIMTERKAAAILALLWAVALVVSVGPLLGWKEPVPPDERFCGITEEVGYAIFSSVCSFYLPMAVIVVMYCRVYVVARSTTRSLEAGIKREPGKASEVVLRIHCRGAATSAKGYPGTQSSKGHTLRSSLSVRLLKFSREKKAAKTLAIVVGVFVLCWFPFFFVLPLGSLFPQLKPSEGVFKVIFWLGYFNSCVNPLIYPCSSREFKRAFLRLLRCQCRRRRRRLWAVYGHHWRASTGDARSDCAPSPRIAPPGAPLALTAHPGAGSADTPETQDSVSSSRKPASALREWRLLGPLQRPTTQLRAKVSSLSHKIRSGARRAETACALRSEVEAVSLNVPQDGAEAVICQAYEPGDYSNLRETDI

Structure (SMILES) | Ki [2] | Kb [3] | Selectivity ratio [4] | Kb [5] | Selectivity ratio [6] | Kb [7] | Kb [8] | Activity [1] | Activity [9]
COc1cc(-c2ccccc2)ccc1OCCNC[C@H]1COc2ccccc2O1 | 74.1 nM | 759 nM | 2.1 | 132 nM | 0.14 | – | – | – | –
COc1cccc(OC)c1OCCNC[C@H]1COc2cc3ccccc3cc2O1 | 347 nM | 3470 nM | 26.3 | 2450 nM | 0.05 | > 10000 nM | – | – | –
COc1cccc(OC)c1OCCNC[C@H]1COc2cc3c(cc2O1)CCCC3 | 363 nM | > 10000 nM | 22.9 | 2630 nM | < 0.4 | – | – | – | –
COc1ccc2ccccc2c1OCCNC[C@H]1COc2cc3c(cc2O1)CCCC3 | 1700 nM | 10.5 nM | 5.6 | > 10000 nM | 245 | > 10000 nM | 42.7 nM | – | Active

Molecules with a lower Ki [2], results first:

Ki [2] | Kb [3] | Selectivity ratio [4] | Kb [5] | Selectivity ratio [6] | Kb [7] | Kb [8] | Structure (SMILES) | Activity [1] | Activity [9]
67.6 nM | 58.9 nM | 18.6 | 14.8 nM | 0.17 | 631 nM | – | COc1ccc2ccccc2c1OCCNC[C@@H]1COc2ccccc2O1 | inactive | –
52.5 nM | > 10000 nM | 1.9 | 135 nM | < 0.006 | – | – | COc1ccc(-c2ccccc2)cc1OCCNC[C@H]1COc2ccccc2O1 | – | –
11.2 nM | 1.1 nM | 10 | 0.204 nM | 0.02 | 1350 nM | – | COc1ccc2ccccc2c1OCCNC[C@H]1COc2ccccc2O1 | Active | –
8.51 nM | 91.2 nM | 6.8 | 4.47 nM | 0.04 | – | – | COc1ccc2c(c1OCCNC[C@H]1COc3ccccc3O1)CCCC2 | – | –
6.92 nM | 6.17 nM | 14.8 | 7.59 nM | 0.2 | – | – | COc1cccc(-c2ccccc2)c1OCCNC[C@H]1COc2ccccc2O1 | inactive | –
